≈ marks a conversion by molar mass, not a printed value. Calls of active or inactive are those of the source. No cut-off for these calls is given here.

MIC, Activity and Ratio data for 13 molecules are collected here from ChEMBL document CHEMBL4052686, “Synthesis and antibacterial activity of 5-methylphenanthridium derivatives as FtsZ inhibitors” (2017).

Test [1] deals with Escherichia coli. Description: Inhibition of FtsZ in penicillin-susceptible Escherichia coli ATCC 25922 assessed as lowest drug concentration causing inhibition of cell division incubated for 5 hrs by phase-contrast light microscopy. Put shortly: (§1)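 Cell division inhibition judged from bacterial cell morphology under phase-contrast light microscopy, scored as lowest concentration altering division; penicillin-susceptible strains B. subtilis ATCC9372, E. coli ATCC25922, P. aeruginosa ATCC27853, S. aureus ATCC25923.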

For test [2], the system named is Streptococcus pyogenes. Briefly: Antibacterial activity against penicillin-resistant Streptococcus pyogenes clinical isolates incubated for 24 hrs by tube-dilution method. Format: functional.
The subject of test [3] is Bacillus subtilis. Briefly: Antibacterial activity against penicillin-susceptible Bacillus subtilis ATCC 9372 incubated for 24 hrs by tube-dilution method. Format: functional. Conditions: ATCC 9372, 24 h. Put shortly: (§2)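 MIC by tube dilution per NCCLS; B. subtilis ATCC9372, E. coli ATCC25922, P. aeruginosa ATCC27853 and S. aureus ATCC25923 are penicillin-susceptible strains.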

The species named for test [4] is Sus scrofa. Briefly: Induction of porcine tubulin polymerisation at 2 times MIC for penicillin-resistant Staphylococcus aureus by fluorescence microscopy. Put shortly: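 Polymerisation of mammalian tubulin measured with a commercial tubulin assay kit, read by fluorescence of the kit reporter, with paclitaxel as the positive control for enhanced polymerisation.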

Test [5] concerns Pseudomonas aeruginosa. Description: Inhibition of FtsZ in penicillin-susceptible Pseudomonas aeruginosa ATCC 27853 assessed as lowest drug concentration causing inhibition of cell division incubated for 5 hrs by phase-contrast light microscopy. The procedure, abridged: as §1
Test [6] has as its system Streptococcus pyogenes. Description: Antibacterial activity against penicillin-susceptible Streptococcus pyogenes clinical isolates incubated for 24 hrs by tube-dilution method. Format: functional.
Test [7] concerns Staphylococcus aureus. Description: Antibacterial activity against […] Staphylococcus aureus ATCC 29213 incubated for 24 hrs by tube-dilution method. Format: functional. Conditions: ATCC 29213, 24 h. The procedure, abridged:
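Broth tube-dilution MIC run as NCCLS recommends, against the […] S. aureus strain ATCC29213.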

Test [8] concerns Escherichia coli. Description: Antibacterial activity against penicillin-susceptible Escherichia coli ATCC 25922 incubated for 24 hrs by tube-dilution method. The class given is functional. The note with it: ATCC 25922, 24 h. The procedure, abridged:
as §2

Test [9] deals with Staphylococcus aureus. Description: Antibacterial activity against penicillin-resistant Staphylococcus aureus clinical isolates incubated for 24 hrs by tube-dilution method. The class given is functional.
In test [10] the test system is Bacillus subtilis. Description: Inhibition of FtsZ in penicillin-susceptible Bacillus subtilis ATCC 9372 assessed as lowest drug concentration causing inhibition of cell division incubated for 5 hrs by phase-contrast light microscopy. The procedure, abridged: as §1
In test [11] the test system is Staphylococcus epidermidis. Description: Antibacterial activity against penicillin-resistant Staphylococcus epidermidis clinical isolates incubated for 24 hrs by tube-dilution method. The class given is functional.
The test system of test [12] is Staphylococcus aureus. Description: Antibacterial activity against penicillin-susceptible Staphylococcus aureus ATCC 25923 incubated for 24 hrs by tube-dilution method. The note with it: ATCC 25923, 24 h. The class given is functional. The procedure, abridged:
as §2

The subject of test [13] is Pseudomonas aeruginosa. Briefly: Antibacterial activity against penicillin-susceptible Pseudomonas aeruginosa ATCC 27853 incubated for 24 hrs by tube-dilution method. The class given is functional. The note with it: ATCC 27853, 24 h. Put shortly: as §2
Test [14] has as its system Staphylococcus aureus. Description: Inhibition of FtsZ in penicillin-susceptible Staphylococcus aureus ATCC 25923 assessed as lowest drug concentration causing inhibition of cell division incubated for 5 hrs by phase-contrast light microscopy. Put shortly:
as §1

Test [15] deals with Bacillus subtilis. Description: Potency index, ratio of MIC for curcumin to MIC for test compound against penicillin-susceptible Bacillus subtilis ATCC 9372 incubated for 24 hrs by tube-dilution method. The class given is functional.
In test [16] the test system is Streptococcus pyogenes. Briefly: Potency index, ratio of MIC for oxacillin sodium to MIC for test compound against penicillin-susceptible Streptococcus pyogenes clinical isolates incubated for 24 hrs by tube-dilution method. The class given is functional.
Test [17] deals with Bacillus subtilis. Description: Potency index, ratio of MIC for oxacillin sodium to MIC for test compound against penicillin-susceptible Bacillus subtilis ATCC 9372 incubated for 24 hrs by tube-dilution method. Format: functional.
Test [18] concerns Streptococcus pyogenes. Description: Potency index, ratio of MIC for sanguinarine to MIC for test compound against penicillin-susceptible Streptococcus pyogenes clinical isolates incubated for 24 hrs by tube-dilution method. Format: functional.
In test [19] the test system is Bacillus subtilis. Briefly: Potency index, ratio of MIC for sanguinarine to MIC for test compound against penicillin-susceptible Bacillus subtilis ATCC 9372 incubated for 24 hrs by tube-dilution method. The class given is functional.
Test [20] deals with Bacillus subtilis. Briefly: Potency index, ratio of MIC for ciprofloxaxin to MIC for test compound against penicillin-susceptible Bacillus subtilis ATCC 9372 incubated for 24 hrs by tube-dilution method. Format: functional.

`COc1cccc2c3ccccc3c[n+](C)c12.[Cl-]`: the MIC was greater than 128 µg/mL in [1]; 16 µg/mL in test [2]; 8 µg/mL in test [3]; greater than 128 µg/mL in [5]; 16 µg/mL in test [6]; greater than 128 µg/mL in [7]. For the same molecule, the MIC in [8] was greater than 128 µg/mL; in test [9], 16 µg/mL; in test [10], 8 µg/mL; in test [11], 128 µg/mL; in test [12], greater than 128 µg/mL; in test [13], greater than 128 µg/mL. For the same molecule, in [14], the MIC is greater than 128 µg/mL. Moreover, in test [4], the outcome was inactive.
On to `C[n+]1cc2ccccc2c2cc(F)ccc21.[Cl-]`, for which the MIC was greater than 128 µg/mL in test [1]; 32 µg/mL in [2]; 16 µg/mL in [3]; 128 µg/mL in test [5]; 32 µg/mL in [6]; greater than 128 µg/mL in test [7]. The MIC in test [8] was greater than 128 µg/mL; in test [9] it was 32 µg/mL; in test [10], 16 µg/mL; in test [11], greater than 128 µg/mL; in test [12], greater than 128 µg/mL; in test [13], 128 µg/mL. Also, the MIC in test [14] was greater than 128 µg/mL. Moreover, the result in [4] was inactive.
Consider `C[n+]1cc2ccccc2c2cc(C(C)(C)C)ccc21.[Cl-]`, for which the MIC in test [1] is 128 µg/mL; in test [2], 16 µg/mL; in test [3], 8 µg/mL; in test [5] it was greater than 128 µg/mL; in test [6], 16 µg/mL; in [7], greater than 128 µg/mL. Besides, the MIC in test [8] is greater than 128 µg/mL; in [9], 16 µg/mL; in test [10], 8 µg/mL; in test [11], 128 µg/mL; in [12], 64 µg/mL; in test [13], greater than 128 µg/mL. The MIC in [14] is 64 µg/mL. Besides, in test [4], the outcome was inactive.
As for `COc1ccc2c(c1)c1ccccc1c[n+]2C.[Cl-]`, the MIC in test [1] was greater than 128 µg/mL; in test [2], 16 µg/mL; in [3] it was 8 µg/mL; in test [5], greater than 128 µg/mL; in test [6], 8 µg/mL; in [7] it was 128 µg/mL. Further, the MIC was greater than 128 µg/mL in [8]; 8 µg/mL in test [9]; 8 µg/mL in test [10]; 64 µg/mL in test [11]; greater than 128 µg/mL in test [12]; greater than 128 µg/mL in test [13]. The MIC in test [14] is greater than 128 µg/mL. For the same molecule, the outcome in test [4] was inactive.
For `C[n+]1cc2ccccc2c2ccccc21.[Cl-]`, the MIC is greater than 128 µg/mL in test [1]; 32 µg/mL in [2]; 16 µg/mL in [3]; 128 µg/mL in [5]; 32 µg/mL in test [6]; greater than 128 µg/mL in [7]. The MIC in test [8] was greater than 128 µg/mL; in [9], 32 µg/mL; in test [10], 16 µg/mL; in [11], greater than 128 µg/mL; in [12] it was greater than 128 µg/mL; in test [13], 128 µg/mL. For the same molecule, the MIC in [14] was greater than 128 µg/mL. Further, the result in [4] was inactive.
In the case of `Cc1onc(-c2ccccc2)c1C(=O)N[C@@H]1C(=O)N2[C@@H]1SC(C)(C)[C@@H]2C(=O)[O-].[Na+]`, the MIC was 2 µg/mL in [2]; 8 µg/mL in test [3]; 1 µg/mL in [6]; 128 µg/mL in [7]; 128 µg/mL in test [8]; greater than 128 µg/mL in [9]. For the same molecule, the values for the MIC in test [11], in test [12] and in test [13] were 8 µg/mL, 8 µg/mL and 128 µg/mL, respectively.
As for `Cc1cccc2c3ccccc3c[n+](C)c12.[Cl-]`, the MIC in [1] is greater than 128 µg/mL; in test [2] it was 8 µg/mL; in test [3], 4 µg/mL; in [5], greater than 128 µg/mL; in test [6], 4 µg/mL; in test [7] it was greater than 128 µg/mL. For the same molecule, the MIC in [8] is greater than 128 µg/mL; in test [9] it was 4 µg/mL; in test [10], 4 µg/mL; in [11], 128 µg/mL; in test [12] it was 128 µg/mL; in [13], greater than 128 µg/mL. In addition, the MIC in [14] was 128 µg/mL. Also, the Ratio in test [15] was determined as 8; in [16] it was 4; in test [17] it was 2; in test [18] it was 2; in test [19], 2; in test [20], 2. In addition, the result in test [4] was inactive.
As to `O=C(O)c1cn(C2CC2)c2cc(N3CCNCC3)c(F)cc2c1=O` [CIPROFLOXACIN], the MIC was 8 µg/mL (≈ 24.1 µM) in test [3], 4 µg/mL (≈ 12.1 µM) in test [7] and 32 µg/mL (≈ 96.6 µM) in [12].
In the case of `C[n+]1cc2ccccc2c2cc(C(F)(F)F)ccc21.[Cl-]`, the MIC in [1] was greater than 128 µg/mL; in [2], 128 µg/mL; in test [3], 128 µg/mL; in test [5], greater than 128 µg/mL; in test [6] it was 128 µg/mL; in test [7], greater than 128 µg/mL. Moreover, the MIC is greater than 128 µg/mL in test [8]; 128 µg/mL in test [9]; 64 µg/mL in test [10]; 128 µg/mL in test [11]; 128 µg/mL in test [12]; greater than 128 µg/mL in [13]. Also, the MIC in [14] was 128 µg/mL. For the same molecule, in test [4], the outcome was inactive.
For the molecule `C[n+]1cc2ccccc2c2cc(Cl)ccc21.[Cl-]`, the MIC in test [1] is 128 µg/mL; in test [2] it was 32 µg/mL; in [3], 16 µg/mL; in test [5], greater than 128 µg/mL; in test [6], 32 µg/mL; in [7] it was greater than 128 µg/mL. For the same molecule, the MIC is 128 µg/mL in [8]; 32 µg/mL in test [9]; 16 µg/mL in [10]; greater than 128 µg/mL in test [11]; greater than 128 µg/mL in test [12]; greater than 128 µg/mL in [13]. Besides, in [14], the MIC is greater than 128 µg/mL. Besides, in [4], the result was inactive.
As for `C[n+]1cc2c3c(ccc2c2ccc4cc5c(cc4c21)OCO5)OCO3`, the MIC in [1] was greater than 128 µg/mL; in test [2], 8 µg/mL; in test [3], 8 µg/mL; in test [5], greater than 128 µg/mL; in test [6], 8 µg/mL; in test [7], 8 µg/mL. Further, the MIC was greater than 128 µg/mL in [8]; 4 µg/mL in test [9]; 8 µg/mL in [10]; 64 µg/mL in [11]; 8 µg/mL in test [12]; greater than 128 µg/mL in test [13]. In addition, the MIC in [14] came out at 8 µg/mL.
Take `CSc1ccc2c(c1)c1ccccc1c[n+]2C.[Cl-]`: the MIC in test [1] was 128 µg/mL; in test [2], 32 µg/mL; in [3], 8 µg/mL; in test [5] it was greater than 128 µg/mL; in test [6], 32 µg/mL; in test [7] it was greater than 128 µg/mL. The MIC was greater than 128 µg/mL in test [8]; 32 µg/mL in [9]; 8 µg/mL in test [10]; greater than 128 µg/mL in [11]; 128 µg/mL in [12]; greater than 128 µg/mL in test [13]. Moreover, in [14], the MIC was 128 µg/mL. In addition, in test [4], the outcome was inactive.
On to `CCCCc1ccc2c(c1)c1ccccc1c[n+]2C.[Cl-]`, for which the MIC in test [1] was 128 µg/mL; in [2], 8 µg/mL; in test [3], 4 µg/mL; in test [5], greater than 128 µg/mL; in [6], 8 µg/mL; in test [7] it was greater than 128 µg/mL. In addition, the MIC in test [8] is greater than 128 µg/mL; in test [9], 8 µg/mL; in test [10] it was 4 µg/mL; in test [11], greater than 128 µg/mL; in test [12], 64 µg/mL; in test [13], greater than 128 µg/mL. In [14], the MIC stood at 64 µg/mL. Also, in test [4], the result was inactive.
